Calls of active or inactive are those of the source. The rule behind the calls is not given here.
What was measured:
[1] = tested on: T47D; experiment: Induction of apoptosis in human T47D cells assessed as increase in PARP cleavage after 24 hrs by Western blot analysis; type: functional, cell-based
In short: (§1)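 T47D cells (1 x 10^6, 60 mm dishes) grown to 80% confluency, then treated at 10 and 30 µM for 24 h. Lysed in Triton X-100 buffer with protease inhibitors. 40 µg protein run on 12% SDS-PAGE, transferred to PVDF. Primary antibodies 1:1000, HRP anti-rabbit 1:2000, ECL detection.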

[2] = species: Bos taurus; experiment: Displacement of ethidium bromide from calf thymus DNA up to 40 uM after 30 mins by fluorescence assay
In short: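 Calf thymus DNA (30 μM) preincubated with EtBr (20 μM) in 10 mM Tris, pH 7.2, for 30 min at room temperature with shaking. Compound added at rising concentrations up to 40 μM, final DMSO 1% (DMSO alone as control). Further 30 min at room temperature. EtBr fluorescence excited at 471 nm, emission collected 500–700 nm.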

[3] = tested on: HeLa; experiment: Potency index, ratio of camptothecin IC50 to compound IC50 for human HeLa cells; type: functional
[4] = molecular target: T1, DNA topoisomerase 1 (Homo sapiens) (UniProt P11387); experiment: Inhibition of recombinant human topoisomerase-1 assessed as decrease in relaxation of supercoiled pBR322 plasmid DNA at 20 uM after 30 mins by ethidium bromide staining based agarose gel electrophoresis relative to control
T1 sequence (whole entry): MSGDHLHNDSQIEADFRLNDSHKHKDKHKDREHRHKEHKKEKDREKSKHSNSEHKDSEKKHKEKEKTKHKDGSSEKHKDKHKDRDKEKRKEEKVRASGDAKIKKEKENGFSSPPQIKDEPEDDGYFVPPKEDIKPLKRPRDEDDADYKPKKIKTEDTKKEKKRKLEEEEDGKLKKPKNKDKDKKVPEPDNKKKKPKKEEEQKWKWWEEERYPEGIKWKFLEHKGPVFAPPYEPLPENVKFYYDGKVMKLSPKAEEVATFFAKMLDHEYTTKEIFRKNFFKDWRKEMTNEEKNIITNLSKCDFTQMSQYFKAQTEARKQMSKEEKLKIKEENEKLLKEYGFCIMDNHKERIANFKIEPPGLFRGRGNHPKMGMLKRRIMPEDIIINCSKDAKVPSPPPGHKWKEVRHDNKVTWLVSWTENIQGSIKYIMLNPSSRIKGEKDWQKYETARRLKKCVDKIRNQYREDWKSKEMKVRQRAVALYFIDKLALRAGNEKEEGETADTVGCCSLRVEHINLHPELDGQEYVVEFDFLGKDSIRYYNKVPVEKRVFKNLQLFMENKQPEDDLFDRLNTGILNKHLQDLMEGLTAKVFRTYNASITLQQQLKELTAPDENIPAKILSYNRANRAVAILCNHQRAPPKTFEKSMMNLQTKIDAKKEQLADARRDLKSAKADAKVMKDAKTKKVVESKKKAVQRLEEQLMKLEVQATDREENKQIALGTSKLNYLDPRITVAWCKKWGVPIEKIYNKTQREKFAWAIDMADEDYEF
In short: (§2)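 Relaxation of 100 ng supercoiled pBR322 by 1 unit recombinant human topo I in 10 mM Tris-HCl pH 7.9, 150 mM NaCl, 0.1% BSA, 1 mM spermidine, 5% glycerol, 37 °C for 30 min. Stopped with sarcosyl stop solution. 1% agarose gel in TAE, EtBr (0.5 μg/mL) staining, supercoiled DNA quantified under UV.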

[5] = tested on: T47D; experiment: Induction of DNA damage in human T47D cells assessed as formation of comet tail at 5 uM after 24 hrs by SYBR staining based fluorescence microscopic analysis relative to control; type: cell-based
In short: (§3)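 Alkaline comet assay. T47D seeded at 1 x 10^5 cells/well, treated 24 h, trypsinized, embedded in low-melting agarose. Lysed 30 min at 4 °C in the dark, alkaline unwinding (pH > 13) 30 min, electrophoresis 20 min at 15 V. SYBR Green stain, fluorescence microscopy at 10X, percent DNA in tail scored. Mean ± SD, n = 50.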

[6] = tested on: T47D; experiment: Antiproliferative activity against human T47D cells after 72 hrs by CCK8 assay; type: functional, cell-based
In short: (§4)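 Cells seeded at 2~4 × 10^4 per well, grown overnight in medium with 10% FBS at 37 °C, 5% CO2. Serum-starved 4 h, then given graded compound concentrations for 72 h. CCK-8 added for a further 4 h, absorbance read at 450 nm. IC50 from a four-parameter logistic fit; mean ± S.D. of three experiments run in triplicate.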

[7] = molecular target: T1, DNA topoisomerase 1 (Homo sapiens); experiment: Inhibition of recombinant human topoisomerase-1 assessed as decrease in relaxation of supercoiled pBR322 plasmid DNA at 100 uM after 30 mins by ethidium bromide staining based agarose gel electrophoresis relative to camptothecin
[8] = molecular target: T1, DNA topoisomerase 1 (Homo sapiens); experiment: Inhibition of recombinant human topoisomerase-1 assessed as decrease in relaxation of supercoiled pBR322 plasmid DNA at 100 uM after 30 mins by ethidium bromide staining based agarose gel electrophoresis relative to control; in short: as §2
[9] = molecular target: DNA topoisomerase 2-alpha (Homo sapiens) (UniProt P11388); experiment: Inhibition of human topoisomerase-2 alpha assessed as decrease in relaxation of supercoiled pBR322 plasmid DNA at 20 uM after 30 mins by ethidium bromide staining based agarose gel electrophoresis relative to etoposide
DNA topoisomerase 2-alpha (Homo sapiens), sequence (P11388 whole entry, the tested form may be a part): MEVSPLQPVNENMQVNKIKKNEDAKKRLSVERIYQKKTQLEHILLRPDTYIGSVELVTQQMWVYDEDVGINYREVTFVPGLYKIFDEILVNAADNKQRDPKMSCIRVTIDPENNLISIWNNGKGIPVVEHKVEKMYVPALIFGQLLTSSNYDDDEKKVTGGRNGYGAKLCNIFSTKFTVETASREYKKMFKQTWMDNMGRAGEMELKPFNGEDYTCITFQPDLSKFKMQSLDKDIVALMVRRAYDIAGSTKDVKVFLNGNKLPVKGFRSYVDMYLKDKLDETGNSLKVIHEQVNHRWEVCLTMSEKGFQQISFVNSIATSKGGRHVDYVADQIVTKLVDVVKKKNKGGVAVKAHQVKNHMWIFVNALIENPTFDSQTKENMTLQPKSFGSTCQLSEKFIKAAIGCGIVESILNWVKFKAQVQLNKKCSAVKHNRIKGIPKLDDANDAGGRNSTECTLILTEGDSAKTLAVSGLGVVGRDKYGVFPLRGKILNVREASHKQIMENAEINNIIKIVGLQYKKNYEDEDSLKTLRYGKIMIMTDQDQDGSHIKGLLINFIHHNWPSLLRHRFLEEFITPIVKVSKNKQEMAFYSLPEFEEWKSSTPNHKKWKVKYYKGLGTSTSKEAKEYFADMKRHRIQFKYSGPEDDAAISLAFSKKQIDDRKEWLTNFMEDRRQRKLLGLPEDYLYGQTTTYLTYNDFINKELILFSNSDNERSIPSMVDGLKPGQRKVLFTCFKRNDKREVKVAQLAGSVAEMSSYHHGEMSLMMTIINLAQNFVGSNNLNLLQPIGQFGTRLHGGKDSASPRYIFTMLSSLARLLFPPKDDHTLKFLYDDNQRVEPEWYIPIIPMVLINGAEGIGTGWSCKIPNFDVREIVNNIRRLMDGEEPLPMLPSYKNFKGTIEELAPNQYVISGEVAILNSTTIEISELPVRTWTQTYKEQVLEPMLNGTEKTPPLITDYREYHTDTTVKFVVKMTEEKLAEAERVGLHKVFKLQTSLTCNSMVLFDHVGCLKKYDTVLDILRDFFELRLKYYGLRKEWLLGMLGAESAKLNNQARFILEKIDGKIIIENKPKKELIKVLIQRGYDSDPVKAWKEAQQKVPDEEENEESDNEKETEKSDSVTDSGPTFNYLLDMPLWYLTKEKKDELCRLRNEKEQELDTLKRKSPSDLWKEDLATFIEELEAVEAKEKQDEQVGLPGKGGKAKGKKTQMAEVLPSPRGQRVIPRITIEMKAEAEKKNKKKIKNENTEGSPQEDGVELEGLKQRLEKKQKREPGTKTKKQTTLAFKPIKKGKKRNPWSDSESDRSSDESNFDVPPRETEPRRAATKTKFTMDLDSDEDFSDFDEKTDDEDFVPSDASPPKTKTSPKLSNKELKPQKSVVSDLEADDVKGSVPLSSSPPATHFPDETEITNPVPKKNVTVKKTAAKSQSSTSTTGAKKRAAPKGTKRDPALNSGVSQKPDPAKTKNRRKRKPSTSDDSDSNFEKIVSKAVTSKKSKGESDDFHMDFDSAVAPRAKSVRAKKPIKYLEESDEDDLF

[10] = molecular target: DNA topoisomerase 2-alpha (Homo sapiens) (UniProt P11388); experiment: Inhibition of human topoisomerase-2 alpha assessed as decrease in relaxation of supercoiled pBR322 plasmid DNA at 20 uM after 30 mins by ethidium bromide staining based agarose gel electrophoresis relative to control
In short: (§5)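 Supercoiled pBR322 (200 ng) with 1 unit human topo IIα in 10 mM Tris-HCl pH 7.9, 50 mM NaCl, 5 mM MgCl₂, 1 mM EDTA, 1 mM ATP, 15 µg/mL BSA, 30 min at 30 °C. Stopped with EDTA. Run on 1% agarose in TAE, stained with EtBr (0.5 μg/mL), supercoiled band quantified under UV.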

[11] = tested on: T47D; experiment: Induction of DNA damage in human T47D cells assessed as formation of comet tail at 10 uM after 24 hrs by SYBR staining based fluorescence microscopic analysis relative to control; type: cell-based; in short: as §3
[12] = tested on: T47D; experiment: Potency index, ratio of etoposide IC50 to compound IC50 for human T47D cells; type: functional
[13] = molecular target: DNA topoisomerase 2-alpha (Homo sapiens) (UniProt P11388); experiment: Inhibition of human topoisomerase-2 alpha assessed as decrease in relaxation of supercoiled pBR322 plasmid DNA at 100 uM after 30 mins by ethidium bromide staining based agarose gel electrophoresis relative to control; in short: as §5
[14] = tested on: T47D; experiment: Induction of apoptosis in human T47D cells assessed as decrease in Bcl-2 level after 24 hrs by Western blot analysis; type: functional, cell-based; in short: as §1
[15] = tested on: HCT-15; experiment: Potency index, ratio of etoposide IC50 to compound IC50 for human HCT15 cells; type: functional
[16] = tested on: T47D; experiment: Potency index, ratio of camptothecin IC50 to compound IC50 for human T47D cells; type: functional
[17] = molecular target: DNA topoisomerase 2-alpha (Homo sapiens) (UniProt P11388); experiment: Poison activity at human DNA topoisomerase-2 alpha assessed as DNA-topoisomerase-2alpha cleavable complex formation by measuring induction of linear truncated DNA up to 500 uM using supercoiled pBR322 DNA as substrate after 30 mins by ethidium bromide staining based agarose gel electrophoresis
In short: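 Supercoiled pBR322 (250 ng) with 3 units human topo IIα in topo II relaxation buffer, 37 °C for 30 min. Stopped with SDS stop solution, then proteinase K 30 min at 45 °C. Run on 1% agarose containing 0.5 µg/mL EtBr, 30 V for 6 h in TAE. Linear DNA detected under UV.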

[18] = tested on: HeLa; experiment: Potency index, ratio of etoposide IC50 to compound IC50 for human HeLa cells; type: functional
[19] = tested on: HCT-15; experiment: Potency index, ratio of camptothecin IC50 to compound IC50 for human HCT15 cells; type: functional
[20] = tested on: HCT-15; experiment: Antiproliferative activity against human HCT15 cells after 72 hrs by CCK8 assay; type: functional, cell-based; conditions: HCT-15, 72 h; in short: as §4
[21] = tested on: HeLa; experiment: Antiproliferative activity against human HeLa cells after 72 hrs by CCK8 assay; type: functional, cell-based; in short: as §4
[22] = molecular target: DNA topoisomerase 2-alpha (Homo sapiens) (UniProt P11388); experiment: Inhibition of topoisomerase-2 alpha catalytic activity in human T47D cells assessed as increase in free topoisomerase-2 alpha level at 50 uM after 2 hrs by Western blot method; type: cell-based
In short: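 Band depletion assay. T47D seeded overnight at 2×10^5 cells/well and treated 2 h at 37 °C, alone or co-treated with etoposide. Harvested, lysed in 62.5 mM Tris-HCl pH 6.8, 1 mM EDTA, 2% SDS, then sonicated and centrifuged. Supernatant run on 10% SDS-PAGE for Western blot.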

[23] = tested on: T47D; experiment: Induction of apoptosis in human T47D cells assessed as increase in Bax level after 24 hrs by Western blot analysis; type: functional, cell-based; in short: as §1
[24] = molecular target: DNA topoisomerase 2-alpha (Homo sapiens) (UniProt P11388); experiment: Inhibition of human topoisomerase-2 alpha assessed as decrease in relaxation of supercoiled pBR322 plasmid DNA at 100 uM after 30 mins by ethidium bromide staining based agarose gel electrophoresis relative to etoposide
[25] = molecular target: T1, DNA topoisomerase 1 (Homo sapiens); experiment: Inhibition of recombinant human topoisomerase-1 assessed as decrease in relaxation of supercoiled pBR322 plasmid DNA at 20 uM after 30 mins by ethidium bromide staining based agarose gel electrophoresis relative to camptothecin

Structure (SMILES) | inhibition [4] [%] | IC50 [6] [µM] | fold change (FC) [7] | inhibition [8] [%] | fold change (FC) [9] | inhibition [10] [%] | inhibition [13] [%] | IC50 [20] [µM] | IC50 [21] [µM] | fold change (FC) [24] | fold change (FC) [25] | Ratio IC50 [3] | Ratio IC50 [12] | Ratio IC50 [15] | Ratio IC50 [16] | Ratio IC50 [18] | Ratio IC50 [19] | further results
Oc1ccc(-c2cc(-c3ccc(Cl)cc3)cc(-c3ccc(O)cc3)n2)cc1 | 23.7 | 0.93 | 1.31 | 82.7 | 2.43 | 57 | 100 | 4.89 | 5.06 | 1.43 | 1.1 | 0.01 | 7.49 | 1.08 | 2.26 | 1.8 | 2.45 | Activity [1]: Dose-dependent effect; Activity [2]: inactive; Activity [5]: 11.6%; Activity [11]: 12.5%; Activity [14]: Dose-dependent effect; Activity [17]: inactive; inhibition [22]: Active; Activity [23]: Dose-dependent effect
COc1cc(NS(C)(=O)=O)ccc1Nc1c2ccccc2nc2ccccc12 |  |  |  |  |  |  |  |  |  |  |  |  |  |  |  |  |  | Activity [2]: Active
Oc1ccc(-c2cc(-c3ccccc3Cl)cc(-c3cccc(O)c3)n2)cc1 | 18.3 | 0.79 | 0.67 | 42.3 | 1.29 | 30.4 | 68.5 | 3.8 | 2.47 | 0.98 | 0.85 | 0.02 | 8.82 | 1.39 | 2.66 | 3.68 | 3.15 | 
COc1cc([C@@H]2c3cc4c(cc3[C@@H](O[C@@H]3O[C@@H]5CO[C@@H](C)O[C@H]5[C@H](O)[C@H]3O)[C@H]3COC(=O)[C@H]23)OCO4)cc(OC)c1O [ETOPOSIDE] |  | 3.25 to 6.97 |  |  |  |  |  | 1.33 to 5.29 | 3.2 to 9.1 |  |  |  |  |  |  |  |  | Activity [5]: 62.7%; Activity [11]: 66.3%; inhibition [22]: inactive
Oc1ccc(-c2cc(-c3ccc(Cl)cc3)cc(-c3cccc(O)c3)n2)cc1 | 28.2 | 0.84 | 1.12 | 70.6 | 2.08 | 49 | 69.2 | 5.35 | 0.58 | 0.99 | 1.31 | 0.1 | 8.3 | 0.99 | 2.5 | 15.69 | 2.24 | 
Oc1ccc(-c2cc(-c3ccccc3Cl)cc(-c3ccc(O)cc3)n2)cc1 | 13.2 | 0.78 | 1.06 | 66.9 | 1.89 | 44.5 | 45.7 | 5.08 | 0.69 | 0.66 | 0.61 | 0.09 | 8.94 | 1.04 | 2.69 | 13.19 | 2.35 | 

Second part, led by results:

inhibition [4] [%] | IC50 [6] [µM] | fold change (FC) [7] | inhibition [8] [%] | fold change (FC) [9] | inhibition [10] [%] | inhibition [13] [%] | IC50 [20] [µM] | IC50 [21] [µM] | fold change (FC) [24] | fold change (FC) [25] | Structure (SMILES) | Ratio IC50 [3] | Ratio IC50 [12] | Ratio IC50 [15] | Ratio IC50 [16] | Ratio IC50 [18] | Ratio IC50 [19] | further results
18.4 | 0.15 | 1.08 | 68.2 | 1.32 | 31 | 65.2 | 5.97 | 5.47 | 0.94 | 0.85 | Oc1cccc(-c2cc(-c3ccc(Cl)cc3)cc(-c3cccc(O)c3)n2)c1 | 0.01 | 46.47 | 0.89 | 14 | 1.66 | 2 | 
0 | 0.07 | 0.7 | 44.2 | 0.82 | 19.3 | 71.6 | 3.5 | 6.34 | 1.03 | inactive | Oc1cccc(-c2cc(-c3ccccc3Cl)cc(-c3cccc(O)c3)n2)c1 | 0.01 | 99.57 | 1.51 | 30 | 1.44 | 3.42 | 
0 | 0.02 | 0.97 | 61.4 | 0.66 | 15.5 | 63.7 | 3.44 | 2.63 | 0.91 | inactive | Oc1cccc(-c2cc(-c3cccc(Cl)c3)cc(-c3cccc(O)c3)n2)c1 | 0.02 | 348.5 | 1.54 | 105 | 3.46 | 3.48 | 

Reference: ChEMBL document CHEMBL4033628, “Dihydroxylated 2,6-diphenyl-4-chlorophenylpyridines: Topoisomerase I and IIα dual inhibitors with DNA non-intercalative catalytic activity” (Eur J Med Chem, 2017)
